We go through ten molecules from ChEMBL document CHEMBL1165902, “Synthesis and antiproliferative activity of oxazinocarbazole and N,N-bis(carbazolylmethyl)amine derivatives” (Eur J Med Chem, 2010).

For assay [1], the system named is CCRF-CEM. The assay is described as follows: Antiproliferative activity against human CEM cells after at 100 uM 72 hrs by WST1 assay. The assay is classed as functional. An outline of the steps: (§1)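 Cells were exposed to compound for 72 h at 37 °C in RPMI 1640 with 10% FCS. Densities (cells/mL) were CEM 0.2×10^6, Jurkat 0.6×10^6, Raji 0.4×10^6, MCF-7 and Caco-2 0.2×10^6. WST-1 was then added for 4 h and absorbance read at 492 nm. Living cells are given as % of untreated-control OD (100 = no activity), with 0.1% DMSO vehicle controls and etoposide as positive control.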

The subject of assay [2] is Raji. Kind of assay: Antiproliferative activity against human Raji cells after 72 hrs by WST1 assay. The assay is classed as functional, cell-based. The method, boiled down:
(§2)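 Seeding densities (cells/mL) were CEM 0.2×10^6, Jurkat 0.6×10^6, Raji 0.4×10^6, MCF-7 0.2×10^6 and Caco-2 0.2×10^6, in RPMI 1640 with 10% FCS, non-essential amino acids, pyruvate, glutamine and gentamicin. Cells were exposed to 12.5–100 µM (DMSO stocks, 0.1% DMSO controls) for 72 h at 37 °C. WST-1 was added for 4 h and read at 492 nm. IC50 is for 50% growth inhibition.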

Assay [3] deals with Caco-2. Kind of assay: Antiproliferative activity against human Caco-2 cells at 100 uM after 72 hrs by WST1 assay. The assay is classed as functional. The method, boiled down:
as §1

For assay [4], the system named is Jurkat. Kind of assay: Antiproliferative activity against human Jurkat cells after 72 hrs by WST1 assay. The assay is classed as functional, cell-based. An outline of the steps: as §2
The test system of assay [5] is MCF7. Kind of assay: Antiproliferative activity against human MCF7 cells at 100 uM after 72 hrs by WST1 assay. The assay is classed as functional. The method, boiled down:
as §1

Assay [6] has as its system Caco-2. The assay is described as follows: Antiproliferative activity against human Caco-2 cells after 72 hrs by WST1 assay. The assay is classed as functional, cell-based. The conditions noted are these: Caco-2, 72 h. An outline of the steps:
as §2

Assay [7] has as its system Jurkat. The assay is described as follows: Antiproliferative activity against human Jurkat cells at 100 uM after 72 hrs by WST1 assay. The assay is classed as functional. The method, boiled down: as §1
In assay [8] the test system is Raji. The assay is described as follows: Antiproliferative activity against human Raji cells at 100 uM after 72 hrs by WST1 assay. The assay is classed as functional. The method, boiled down:
as §1

In assay [9] the test system is CCRF-CEM. The assay is described as follows: Antiproliferative activity against human CEM cells after 72 hrs by WST1 assay. The assay is classed as functional, cell-based. An outline of the steps:
as §2

Assay [10] relates to MCF7. The assay is described as follows: Antiproliferative activity against human MCF7 cells after 72 hrs by WST1 assay. The assay is classed as functional, cell-based. The conditions noted are these: MCF7, 72 h. The method, boiled down: as §2

Molecules are shown by their SMILES.

With `C=CCN1COc2cc3c(cc2C1)c1ccccc1n3C`, the Activity with CCRF-CEM [1] was 1.5%; in the assay with Caco-2 [3], 2.5%; with MCF7 [5], 1.5%; in the assay with Jurkat [7] it was 1.5%; with Raji [8] it was 10.5%. The IC50 with Raji [2] was 56.2 µM; in the assay on Jurkat [4], 50 µM; with Caco-2 [6] it was 32.1 µM; in the assay on CCRF-CEM [9], 50.1 µM; with MCF7 [10] it was 62.6 µM.
In the case of `Cc1ccc(CN2COc3cc4c(cc3C2)c2ccccc2n4C)cc1`, the Activity in the assay on CCRF-CEM [1] is recorded as 1%; in the assay with Caco-2 [3], 6.5%; in the assay with MCF7 [5], 27.5%; with Jurkat [7], 2.5%; with Raji [8], 27%. Further, the concentration for half-maximal inhibition (IC50) was 72.8 µM in the assay on Raji [2]; 71.1 µM in the assay on Jurkat [4]; 57.4 µM in the assay on Caco-2 [6]; 68.8 µM in the assay on CCRF-CEM [9]; 75 µM in the assay on MCF7 [10].
In the case of `C=CCN1COc2c(ccc3c2c2ccccc2n3CC=C(C)C)C1`, the Activity with CCRF-CEM [1] came out at 4%; in the assay with Caco-2 [3], 30%; in the assay on MCF7 [5], 2%; with Jurkat [7] it was 2%; with Raji [8], 3.5%. The 50% inhibitory concentration (IC50) came to 11.9 µM with Raji [2]; 11.8 µM in the assay on Jurkat [4]; 43.8 µM in the assay with Caco-2 [6]; 11.8 µM in the assay on CCRF-CEM [9]; 37 µM in the assay on MCF7 [10].
As to `CC(C)=CCn1c2ccccc2c2c3c(ccc21)CN(Cc1ccccc1)CO3`, the Activity with CCRF-CEM [1] came to 5.5%; in the assay with Caco-2 [3], 53%; in the assay with MCF7 [5] it was 27.5%; in the assay with Jurkat [7] it was 7.5%; in the assay with Raji [8] it was 7%. Besides, the 50% inhibitory concentration (IC50) came to 39.3 µM in the assay on Raji [2]; 55.5 µM with Jurkat [4]; 75 µM with Caco-2 [6]; 37.6 µM in the assay with CCRF-CEM [9]; 75 µM with MCF7 [10].
Turning to `Cn1c2ccccc2c2ccc3c(c21)CN(Cc1ccccn1)CO3`, the Activity was found to be 1% with CCRF-CEM [1]; 7% in the assay with Caco-2 [3]; 1.5% with MCF7 [5]; 2% in the assay on Jurkat [7]; 23% in the assay on Raji [8]. Moreover, the IC50 in the assay on Jurkat [4] turned out to be 75 µM; in the assay with Caco-2 [6], 68.8 µM; with CCRF-CEM [9] it was 74.3 µM.
With `Cn1c2ccccc2c2cc3c(cc21)OCN(Cc1ccccn1)C3`, the Activity in the assay on CCRF-CEM [1] is reported as 1.5%; in the assay on Caco-2 [3], 7.5%; in the assay with MCF7 [5] it was 5%; in the assay with Jurkat [7], 3.5%; in the assay with Raji [8] it was 38%. For the same molecule, the IC50 in the assay with Raji [2] is 12.1 µM; in the assay on Jurkat [4] it was 11.5 µM; with Caco-2 [6], 43.7 µM; in the assay on CCRF-CEM [9], 16.5 µM; in the assay with MCF7 [10] it was 56.4 µM.
Take `Cn1c2ccccc2c2ccc3c(c21)CN(Cc1ccccc1)CO3`: the Activity is recorded as 1.5% with CCRF-CEM [1]; 6% with Caco-2 [3]; 60.5% in the assay with MCF7 [5]; 5.5% in the assay with Jurkat [7]; 31.5% in the assay with Raji [8]. Also, the half-maximal inhibitory concentration (IC50) in the assay on Raji [2] was determined as 75 µM; with Jurkat [4], 74.2 µM; in the assay on Caco-2 [6], 62.5 µM; with CCRF-CEM [9] it was 70.8 µM; in the assay on MCF7 [10] it was 72.1 µM.
With `C=CCN1COc2c(ccc3c2c2ccccc2n3C)C1`, the Activity is on record as 4.5% with CCRF-CEM [1]; 5% in the assay with Caco-2 [3]; 35% in the assay on MCF7 [5]; 8.5% with Jurkat [7]; 9.5% in the assay on Raji [8]. Further, the concentration for half-maximal inhibition (IC50) in the assay on Raji [2] was determined as 43.6 µM; with Jurkat [4] it was 69 µM; in the assay with Caco-2 [6], 32.1 µM; in the assay with CCRF-CEM [9] it was 35.7 µM.
`CC(c1ccccc1)N1COc2cc3c(cc2C1)c1ccccc1n3C` (stereo unspecified): the Activity with CCRF-CEM [1] is listed as 0.5%; in the assay on Caco-2 [3] it was 2%; in the assay with MCF7 [5] it was 0%; with Jurkat [7] it was 1%; in the assay on Raji [8], 18.5%. In addition, the half-inhibitory concentration (IC50) was determined as 57.9 µM in the assay with Raji [2]; 37.3 µM with Jurkat [4]; 37.7 µM in the assay with Caco-2 [6]; 25.2 µM with CCRF-CEM [9]; 62.5 µM in the assay with MCF7 [10].
On to `C=CCN1COc2c(ccc3c2c2ccccc2n3CC)C1`, for which the Activity with CCRF-CEM [1] was found to be 4%; in the assay with Caco-2 [3], 34%; in the assay on MCF7 [5], 10%; in the assay with Jurkat [7], 6.5%; in the assay with Raji [8], 4.5%. For the same molecule, the IC50 in the assay with Raji [2] is 43.6 µM; in the assay with Jurkat [4], 75 µM; in the assay with Caco-2 [6], 25.2 µM; in the assay with CCRF-CEM [9], 44 µM.
